The sample as a whole holds a higher share of hits than the screen did.
TNAP act DEA: activators of human TNAP at intermediate phosphate acceptor; activation factor at 20 µM; 64,000 tested, under 10 active; AID 813; purified TNAP, CDP-star luminescence, 100 mM DEA, 30 min; hits give high values; scale: 0 levamisole-inhibited, 1 vehicle-only enzyme;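 active means activation factor of at least 2 at 20 µM, relative to controls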
Ecoli tolC: blocks growth of E. coli BW25113 tolC mutant; growth inhibition, % at 10 µM (by protocol); hit rate 2.2% among 65,000; OD615;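 active means growth inhibition at or above a cutoff equal to the mean over every tested compound plus 3 SD, cut at about 60% in these data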;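 further: growth measured after 20 h incubation at 37 °C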
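Test system – E. coli BW25113 ΔtolC::kan, tolC deletion mutant strain · Detection – OD at 615 nm · Buffer or medium – LB with kanamycin 50 µg/mL · Times – 20 h compound exposure of bacteria at 37 °C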
Ecoli WT expand: growth inhibitors of E. coli BW25113 wild type. OD600 absorbance. growth inhibition, % at 100 µM. hit rate 0.15% among 98,000;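 active means growth inhibition above about 50% at one test dose, limit read from the data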;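 further: growth measured after 20 h incubation at 37 °C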
WNV protease inh: inhibitors of West Nile virus NS2B-NS3 protease; hit rate 0.18% among 65,000; AID 577; P06935; z-score (test concentration not listed); WNV NS2B-NS3 protease, fluorogenic substrate Ex360/Em465; hits give low values; in the data active means z-score below about -3
Target sequence (P06935 1371-1501 limits assumed): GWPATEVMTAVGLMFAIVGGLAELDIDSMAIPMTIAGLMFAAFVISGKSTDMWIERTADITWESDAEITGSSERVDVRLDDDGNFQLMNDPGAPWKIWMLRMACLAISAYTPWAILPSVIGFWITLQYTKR
Target sequence (P06935 1502-1679 limits assumed): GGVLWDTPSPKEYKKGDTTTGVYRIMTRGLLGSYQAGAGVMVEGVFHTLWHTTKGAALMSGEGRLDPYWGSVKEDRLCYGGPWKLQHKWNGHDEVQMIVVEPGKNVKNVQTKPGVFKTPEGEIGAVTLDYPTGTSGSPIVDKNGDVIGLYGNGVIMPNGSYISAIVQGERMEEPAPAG
BAP1 block: inhibitors of human BAP1 deubiquitinase. Q92560. recombinant BAP1, Ub-AMC hydrolysis fluorescence kinetic; hits give low values. calls only at 20 µM. hit rate 0.48% among 72,000;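 active means activity remaining at or below 50% of control, provided the compound also passes the data quality filters; inactive means the rest, including low values that fail the filters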
Hits are given with their value; . = inactive; / = no result shown.

SMILES | TNAP act DEA | Ecoli tolC | Ecoli WT expand | WNV protease inh | BAP1 block
Cc1sc2nc3c4ccccc4c(NCc4ccco4)nn3c(=O)c2c1C | . | . | . | -3.26 | .
COc1ccc2c(c1)CCc1c(C(=O)N3CCCc4ccccc43)noc1-2 | . | 71 | . | . | .
O=C(c1cc2ccccc2o1)N1CCN(c2ccccc2Cl)CC1 | . | 100 | . | . | .
CCN1CCN(C(=O)c2cn(CCOC)c(=O)c3c2c2ccccc2n3C)CC1 | . | . | . | . | .
CCn1cc(C(=O)NCc2ccccc2)c(=O)c2cc(F)c(N3CCN(C(=O)c4ccco4)CC3)cc21 | / | / | . | / | /
CC(C)(C)C1CCc2[nH]nc(C(=O)O)c2C1 (configuration not stated) | . | . | . | . | .
COc1ccc(Br)cc1C1CC(=O)c2c(ccc3ccccc23)N1 (configuration not stated) | / | / | / | / | .
CC(C)(C)c1[nH]nc2c1C(Cc1ccccc1)C(C#N)=C(N)O2 (configuration not stated) | . | 64.2 | . | . | .
CCCOc1cc(OCCC)c2c3c(c(=O)oc2c1)CCCC3 | / | / | / | / | .
Cc1ccc(-n2c(-c3ccc(Br)cc3)c[n+]3c2CCc2ccc4cccnc4c2-3)cc1 | / | / | 78.0 | / | /
CCC1CCCCN1C(=O)c1ccc(OC)cc1 (configuration not stated) | / | / | / | / | .
Cc1c(Cl)cccc1NC(=O)c1cc2c(=O)oc3ccccc3c2s1 | / | / | / | / | .
Cn1c(C(=O)N2CCN(c3cccc(C(F)(F)F)c3)CC2)cc2sccc21 | . | 71 | . | . | .
Cc1ccc(N/C(SCc2ccccc2C)=C(/C#N)C(=O)NCc2ccco2)cc1C | / | / | . | / | /
CN1OC(COC(=O)c2ccc(Cl)cc2Cl)CC1c1ccccc1 (configuration not stated) | / | / | . | / | /
COC(=O)c1[nH]c2cc(OC)ccc2c1NC(=O)c1ccc2c(c1)OCO2 | . | . | . | -5.6 | /
CC(C)(C)n1nnnc1C(c1cccs1)N(Cc1ccccc1)Cc1cccnc1 (configuration not stated) | . | 80 | . | . | .
CCCn1c(SCC(=O)Nc2sc(C)c(C)c2C(=O)OC)nc2c1c(=O)n(C)c(=O)n2C | . | . | / | -3.8 | .
OC(CNCC1CCCO1)Cn1c2ccc(Cl)cc2c2cc(Cl)ccc21 (configuration not stated) | / | / | 65 | / | /
CCOc1ccccc1C(=O)N1CCN(C(c2ccccc2)c2ccccc2)CC1 | / | / | . | / | /
COc1ccc(Br)cc1C1SCC(=O)N1c1ccc(C)cc1 (configuration not stated) | / | / | / | / | .
CCNc1nc(NC(C)C)nc(N(C#N)Cc2ccccc2)n1 | . | 67.0 | . | . | .
Cc1ccc(CNC(=O)c2cn(C3CCCCC3)c(=O)c3c2c2ccccc2n3C)o1 | . | . | . | . | .
CCCc1ccc(Oc2c(-c3ccc(OCC)cc3O)n[nH]c2C)cc1 | / | / | / | / | .
CCOC(=O)N1CCN(C(=O)c2cc3sccc3n2C)CC1 | . | . | . | . | .
SMILES | TNAP act DEA | Ecoli tolC | Ecoli WT expand | WNV protease inh | BAP1 block
CCN(CCNC(=O)C1CCN(Cc2nc(-c3cccc(Cl)c3)oc2C)CC1)c1ccccc1 | . | 65 | . | . | .
CCOC(=O)c1cnc(-n2nc(C)cc2C)nc1NC1CCCCC1 | . | 100 | . | . | .
O=C1CC(c2ccc3ccccc3c2)c2ccc3ccccc3c2N1 (configuration not stated) | / | / | / | / | .
CCCn1c(CNc2ccc(Br)cc2)nc2ccccc21 | . | 100 | . | . | .
OC(c1cccc(OCc2ccccc2)c1)c1nnc(-c2ccccc2)o1 (configuration not stated) | . | 75 | . | . | .
O=C(c1c(F)c(F)c(F)c(F)c1F)N1CCN(c2cccc(C(F)(F)F)c2)CC1 | . | . | . | . | .
Cc1cc(C(=O)CSc2nc3ccccc3o2)c(C)n1C1CC1 | . | 76.5 | . | . | /
CCOC(=O)c1c(C)n(-c2ccccc2)c2c1cc(OC(=O)CC)c1ccccc12 | / | / | / | / | .
CCOC(=O)Cc1nnc2c(Nc3ccc(Cl)cc3)nc3nonc3n12 | . | 100.0 | . | . | .
COc1ccc(C(=O)N2CCCCCC2)c(OC)c1 | / | / | / | / | .
Cc1ccccc1-c1nc(CN2CCC(C(=O)NCCC3=CCCCC3)CC2)c(C)o1 | . | 65 | . | . | .
Cc1nnc(SCc2nc3ccccc3s2)n1-c1ccccc1 | . | . | . | . | .
O=S(=O)(Nc1ncnc2sc3c(c12)CCC3)c1ccc(Cl)s1 | . | 63 | . | . | /
COc1ccc(C(C)(C)C)cc1NC(=O)Nc1ccc2c(c1)OCO2 | . | 65 | . | . | .
COc1ccc(N2CSC3=C(C#N)C(c4ccc(OC)c(OC)c4)CC(=O)N3C2)c(OC)c1 (configuration not stated) | . | . | . | . | .
Cc1cc(NS(=O)(=O)c2ccc(NC(=O)COc3ccccc3Cl)cc2)no1 | . | . | . | . | .
COc1c(N2CCN(C(=S)NCc3ccccc3)C(C)C2)c(F)cc2c(=O)c(C(=O)O)cn(C3CC3)c12 (configuration not stated) | / | / | 88 | / | /
COc1ccc(CNc2nc3c(c(=O)n(Cc4ccc(F)cc4)c(=O)n3C)n2C)cc1 | . | 71 | . | . | .
Cc1cc(C)c2cc(CN(CC3CCCO3)S(=O)(=O)c3ccc4c(c3)OCCO4)c(=O)[nH]c2c1 (configuration not stated) | . | 67 | . | . | .
CC1COc2c(N3CCN(C)CC3)c(F)cc3c(=O)c(C(=O)O)cn1c23 (configuration not stated) | / | / | / | / | .
Cc1n[nH]c(C)c1Br | / | / | / | / | .
CC(C)(C)c1ccc(OCC(O)CSc2ncn[nH]2)cc1 (configuration not stated) | / | / | . | / | /
Cc1nnc(C)n1N1C(=O)c2cccc3cccc(c23)C1=O | . | . | . | . | /
CCOC(=O)Cn1cc(C(=O)c2cccs2)c2ccccc21 | . | . | . | . | .
NC(=O)c1cc[n+](CC2=C(C(=O)O)N3C(=O)[C@@H](NC(=O)[C@@H](c4ccccc4)S(=O)(=O)[O-])[C@H]3SC2)cc1 | / | / | / | / | .
SMILES | TNAP act DEA | Ecoli tolC | Ecoli WT expand | WNV protease inh | BAP1 block
O=C(CN(C1CC1)S(=O)(=O)c1ccc(S(=O)(=O)NC2CCCCC2)cc1)Nc1ccccc1 | . | 83 | . | . | .
N#CC1=C(N)SC(N)=C(C#N)C1CCC1CCCCC1 | . | 99.1 | . | . | .
Cc1sc2nc(CN(Cc3cccs3)C(=O)NC3CCCCC3)[nH]c(=O)c2c1C | . | 89 | . | . | .
Nc1cc(OC(=O)c2cccs2)nn1S(=O)(=O)c1ccc(F)cc1 | . | . | . | -5.3 | .
c1ccc2oc(SCc3nc4ccccc4s3)nc2c1 | . | 61 | . | . | .
CCOC(=O)c1cnc(-n2nc(C)cc2C)nc1N(CC)CC | . | 63 | . | . | .
CC(C)(C)c1ccc(OCC(=O)NCc2ccco2)c(Br)c1 | . | 100.0 | . | . | /
Fc1ccc(-n2c(Cc3ccccc3)nnc2SCc2nc(-c3cccs3)no2)cc1 | . | 70 | . | . | .
CCn1cc(C(=O)NCc2ccc3c(c2)OCO3)c(=O)c2cc(F)c(N3CCN(C(=O)c4ccco4)CC3)cc21 | / | / | 73 | / | /
O=C(c1cc2ccccc2o1)c1cccs1 | . | . | . | . | .
COc1ccc2nc(NC(=O)CSc3nc4cccnc4n3C)sc2c1 | . | . | . | -6.4 | .
NC(=O)c1cc2[nH]c3ccccc3c2[n+](-c2ccc([N+](=O)[O-])cc2)c1N | / | / | / | / | .
